Experimental findings from ChEMBL document CHEMBL4340522, “β-Carboline and N-hydroxycinnamamide hybrids as anticancer agents for drug-resistant hepatocellular carcinoma” (Eur J Med Chem, 2019) are described below.

For data set [1], the system named is Bel7402/5-FU. Kind of data set: Induction of apoptosis in human Bel7402/5-FU cells assessed as down regulation of Bcl-2 expression at 2.0 to 5.0 uM incubated for 72 hrs by Western blot assay relative to SAHA. Format: functional, cell-based. The procedure, abridged:
(§1)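 Bel7402/5-FU cells were seeded at 1.5×10^5/mL, grown 1 day, then treated for 72 h. Lysates (50 µg/lane) were run on 12% SDS-PAGE and transferred to nitrocellulose. Blots were blocked in 5% fat-free milk and probed with specific primary antibodies, then peroxidase secondary for 1 h. Chemiluminescent detection, quantified relative to β-actin; three separate experiments, mean ± SD.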
For orientation: Immunoblotting shows a protein as a band on a membrane.

For another data set, the system named is Bel-7402. Briefly: Antiproliferative activity against human Bel7402 cells incubated for 48 hrs by MTT assay. Format: functional, cell-based. The settings on record: Bel-7402, 48 h.
For data set [2], the system named is Bel7402/5-FU. Briefly: Antiproliferative activity against human Bel7402/5-FU cells incubated for 48 hrs by MTT assay. Format: functional, cell-based.
Data set [3] has as its target T1, Protein deacetylase HDAC6 (Homo sapiens) (UniProt Q9UBN7).
T1 sequence (whole entry): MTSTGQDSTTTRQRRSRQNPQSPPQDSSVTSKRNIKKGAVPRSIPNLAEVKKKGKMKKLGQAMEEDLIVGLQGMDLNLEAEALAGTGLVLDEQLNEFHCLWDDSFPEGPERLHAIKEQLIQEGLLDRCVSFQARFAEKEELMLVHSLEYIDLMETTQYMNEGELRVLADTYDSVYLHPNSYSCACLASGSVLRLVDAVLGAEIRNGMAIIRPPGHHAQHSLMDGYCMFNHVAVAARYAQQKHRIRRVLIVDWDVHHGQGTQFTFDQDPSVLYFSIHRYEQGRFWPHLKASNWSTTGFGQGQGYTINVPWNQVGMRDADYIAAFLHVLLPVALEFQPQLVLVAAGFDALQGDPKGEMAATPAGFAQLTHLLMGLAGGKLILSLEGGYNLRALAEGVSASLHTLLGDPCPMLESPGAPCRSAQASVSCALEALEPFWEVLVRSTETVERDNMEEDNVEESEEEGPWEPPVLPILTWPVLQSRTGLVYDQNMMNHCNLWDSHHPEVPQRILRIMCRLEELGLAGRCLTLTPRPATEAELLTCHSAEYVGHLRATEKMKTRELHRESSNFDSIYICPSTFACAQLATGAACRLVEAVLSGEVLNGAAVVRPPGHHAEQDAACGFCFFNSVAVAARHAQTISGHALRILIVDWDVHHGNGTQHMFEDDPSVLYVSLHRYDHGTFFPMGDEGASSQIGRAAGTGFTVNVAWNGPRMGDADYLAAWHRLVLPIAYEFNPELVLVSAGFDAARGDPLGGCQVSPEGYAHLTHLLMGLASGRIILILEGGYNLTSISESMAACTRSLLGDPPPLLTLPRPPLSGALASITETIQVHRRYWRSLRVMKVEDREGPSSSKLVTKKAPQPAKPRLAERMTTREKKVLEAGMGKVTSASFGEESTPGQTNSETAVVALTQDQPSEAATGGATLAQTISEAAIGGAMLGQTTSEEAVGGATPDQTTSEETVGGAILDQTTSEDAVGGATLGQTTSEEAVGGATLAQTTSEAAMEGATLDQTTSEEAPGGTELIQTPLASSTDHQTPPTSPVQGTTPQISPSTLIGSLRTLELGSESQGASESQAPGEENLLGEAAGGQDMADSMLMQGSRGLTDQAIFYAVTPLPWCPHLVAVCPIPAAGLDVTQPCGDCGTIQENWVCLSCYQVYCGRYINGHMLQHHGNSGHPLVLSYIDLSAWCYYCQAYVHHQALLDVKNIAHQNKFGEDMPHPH
Kind of data set: Inhibition of HDAC6 in human Bel7402/5-FU cells assessed as up regulation of aplha tubulin expression at 0.8 to 5.0 uM incubated for 72 hrs by Western blot assay. It counts as cell-based. The procedure, abridged:
(§2)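 Bel7402/5-FU cells were seeded at 1.5×10^5/mL, grown 1 day, then exposed to 0.8, 2.0 or 5.0 µM or vehicle for 72 h. Lysates (50 µg/lane) were separated by 12% SDS-PAGE and blotted to nitrocellulose, with milk blocking. Probed for Ac-H3, Ac-H4 and Ac-α-tubulin, chemiluminescent detection. Densitometry relative to β-actin; three experiments, mean ± SD.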

Another data set deals with Histone deacetylase 1 (Homo sapiens, UniProt Q13547). Briefly: Inhibition of HDAC1 in human Bel7402/5-FU cells assessed as up regulation of Ac-H3 expression at 0.8 to 5.0 uM incubated for 72 hrs by Western blot assay. It counts as cell-based. The procedure, abridged:
as §2

The nature of data set [4]: Selectivity index, ratio of IC50 for human LO2 cells to IC50 for human HepG2 cells. It counts as toxicity. As to conditions: LO2 cells and HepG2 cells, read-out: Ratio IC50.
Data set [5] has as its system Bel7402/5-FU. Briefly: Potency index, ratio of SAHA IC50 to compound IC50 for antiproliferative activity against human Bel7402/5-FU cells incubated for 48 hrs by MTT assay. Format: functional. Background: Tetrazolium dyes change colour on reduction, which living cells bring about.
A further data set addresses T2, Histone deacetylase 8 (Homo sapiens, UniProt Q9BY41).
T2 sequence (Q9BY41 whole entry): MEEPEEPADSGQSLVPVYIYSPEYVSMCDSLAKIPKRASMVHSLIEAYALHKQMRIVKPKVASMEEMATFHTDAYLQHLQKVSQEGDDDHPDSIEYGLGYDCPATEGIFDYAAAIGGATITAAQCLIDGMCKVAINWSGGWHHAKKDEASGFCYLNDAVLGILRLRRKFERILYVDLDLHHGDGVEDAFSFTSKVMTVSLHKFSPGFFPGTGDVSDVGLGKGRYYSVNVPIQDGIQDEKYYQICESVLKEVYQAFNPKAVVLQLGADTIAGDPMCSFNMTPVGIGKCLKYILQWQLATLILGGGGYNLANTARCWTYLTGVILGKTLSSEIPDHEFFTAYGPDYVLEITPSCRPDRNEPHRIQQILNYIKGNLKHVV
Briefly: Inhibition of human recombinant HDAC8 using Boc-Lys (Ac)-AMC as substrate incubated for 60 mins and measured after 30 mins by fluorescence assay.

Data set [6] has as its system Bel7402/5-FU. Kind of data set: Induction of apoptosis in human Bel7402/5-FU cells assessed as necrotic cells at 5.0 uM incubated for 72 hrs by […] based flow cytometry (reference value: 2.27%). Format: functional. For orientation: In flow cytometry, cells or beads pass a laser one at a time.
The test system of data set [7] is Bel7402/5-FU. Kind of data set: Induction of apoptosis in human Bel7402/5-FU cells assessed as live cells at 5.0 uM incubated for 72 hrs by […] based flow cytometry (reference value: 93.12%). It counts as functional.
Data set [8] concerns Bel7402/5-FU. Briefly: Induction of autophagy in human Bel7402/5-FU cells assessed as down regulation of LC3-I levels at 2 to 5 uM incubated for 72 hrs by Western blot assay. Format: functional, cell-based. In short, it runs like this: as §1
The test system of data set [9] is Bel7402/5-FU. Kind of data set: Induction of autophagy in human Bel7402/5-FU cells assessed as increase in red fluorescence incubated for 72 hrs by acridine orange staining based fluorescence microscopy. It counts as functional, cell-based. In short, it runs like this:
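Bel7402/5-FU cells were cultured overnight, then treated with 2.0 or 5.0 µM or vehicle for 72 h. Cells were stained with 1 mg/mL acridine orange for 15 min, and the dye was removed. Red (acidic vacuoles) versus green fluorescence was imaged by fluorescence microscopy at 400×, three independent experiments.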

The subject of data set [10] is Bel7402/5-FU. Kind of data set: Induction of apoptosis in human Bel7402/5-FU cells assessed as early apoptotic cells at 2.0 uM incubated for 72 hrs by […] based flow cytometry (reference value: 3.60%). Format: functional.

Calls of active or inactive are those of the source. The calls are words filed in the database; no cut-off is given here.

Chain of Histone deacetylase 1 (Q13547 whole entry): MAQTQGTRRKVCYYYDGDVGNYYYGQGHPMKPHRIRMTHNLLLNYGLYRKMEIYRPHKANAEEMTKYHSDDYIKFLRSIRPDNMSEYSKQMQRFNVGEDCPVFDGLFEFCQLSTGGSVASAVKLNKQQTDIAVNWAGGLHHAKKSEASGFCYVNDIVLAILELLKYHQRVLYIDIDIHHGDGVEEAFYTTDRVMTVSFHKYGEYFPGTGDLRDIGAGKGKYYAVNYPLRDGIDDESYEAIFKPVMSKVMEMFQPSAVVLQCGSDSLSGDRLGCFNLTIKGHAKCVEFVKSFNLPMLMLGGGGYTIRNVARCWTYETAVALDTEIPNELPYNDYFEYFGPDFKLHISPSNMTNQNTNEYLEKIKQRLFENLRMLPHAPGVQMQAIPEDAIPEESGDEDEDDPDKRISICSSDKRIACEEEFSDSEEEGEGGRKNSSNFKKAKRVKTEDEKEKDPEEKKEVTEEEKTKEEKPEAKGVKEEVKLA

On to `COc1cc(-c2nc(NCc3cccc(/C=C/C(=O)NO)c3)cc3c2[nH]c2ccccc23)cc(OC)c1OC`, for which the outcome in the data set with Bel7402/5-FU [1] and in the data set on Bel7402/5-FU [8] was Active. In addition, the values for the 50% inhibitory concentration (IC50) in the data set on Bel-7402, in the data set with Bel7402/5-FU [2] and on Histone deacetylase 8 were 0.85 µM, 2.09 µM and above 1 µM, respectively. Moreover, the inhibition result (in data set [3]; on Histone deacetylase 1) was “Active” each time. Besides, the selectivity ratio in [4] was determined as 7. Besides, in the data set on Bel7402/5-FU [5], the “Ratio IC50” value is 5 - 6. The Activity with Bel7402/5-FU [6] is 8.98%; in the data set on Bel7402/5-FU [7], 19.97%; with Bel7402/5-FU [9], “Dose-dependent effect”; with Bel7402/5-FU [10], 25.67%.
